ChEMBL document CHEMBL1151934, “Exploration and optimization of substituted triazolothiadiazines and triazolopyridazines as PDE4 inhibitors” (Bioorg Med Chem Lett, 2009)
pEC50, pIC50: −log10 of the molar value. Each block holds one molecule with its values, some of them ahead of it. Calls of active or inactive are those of the source. The calls are words filed in the database; no cut-off is given here.

Experiments:
[1] = target: 3',5'-cyclic-AMP phosphodiesterase 4A (Homo sapiens, UniProt P27815); test: Inhibition of human PDE4A by IMAP fluorescence polarization technology
[2] = Metabolic stability in rat assessed as half life; type: ADME, organism-based; settings: in vivo
[3] = Intrinsic clearance in rat microsomes; type: ADME, Microsome
[4] = target: T1, High affinity 3',5'-cyclic-AMP phosphodiesterase 7A (Homo sapiens, UniProt Q13946); test: Inhibition of PDE7A at 10 uM
[5] = target: T2, 3',5'-cyclic-AMP phosphodiesterase 7B (Homo sapiens, UniProt Q9NP56); test: Inhibition of PDE7B at 10 uM
[6] = target: T3, Dual specificity calcium/calmodulin-dependent 3',5'-cyclic nucleotide phosphodiesterase 1B (Homo sapiens, UniProt Q01064); test: Inhibition of PDE1B at 10 uM
[7] = target: Beta-2 adrenergic receptor (Homo sapiens) (UniProt P07550); test: Inhibition of beta2 adrenergic receptor expressed in HEK293 cells co-transfected with PKA fragments Reg-F[1] and cat-F[2]-fused renilla luciferase assessed as effect on receptor regulated increase in cAMP accumulation at 100 uM after 30 mins by protein-fragment complementation assay; type: functional, cell-based
Summary of the method: (§1)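 Stable β2AR-HEK293 cells grown in DMEM with 10% fetal bovine serum and transiently transfected with the Rluc PCA PKA reporter. Compounds added 48 h after transfection. Medium exchanged for PBS and bioluminescence read on a luminometer immediately after treatment.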

[8] = target: cGMP-specific 3',5'-cyclic phosphodiesterase (Homo sapiens) (UniProt O76074); test: Inhibition of PDE5A1 at 10 uM
[9] = target: Beta-2 adrenergic receptor (Homo sapiens) (UniProt P07550); test: Inhibition of beta2 adrenergic receptor expressed in HEK293 cells co-transfected with PKA fragments Reg-F[1] and cat-F[2]-fused renilla luciferase assessed as effect on receptor regulated increase in cAMP accumulation at 10 uM after 30 mins by protein-fragment complementation assay; type: functional, cell-based; summary of the method: as §1
[10] = target: Dual specificity calcium/calmodulin-dependent 3',5'-cyclic nucleotide phosphodiesterase 1A (Homo sapiens) (UniProt P54750); test: Inhibition of PDE1A at 10 uM
[11] = Inhibition of PDE4 expressed in HEK293 cells coexpressing G-protein coupled receptor and cyclic nucleotide gated ion channel by fluorescence assay; type: cell-based
Summary of the method: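 PDE4-expressing reporter cells plated at 1000 cells/well in DMEM with penicillin/streptomycin and 2%, 5%, 10% or 20% fetal calf serum, 12 hr at 37 °C, 5% CO₂. Membrane potential dye 1 hr at room temperature, then compound pin-transferred from DMSO serial dilutions (final DMSO under 0.5%). Tested in duplicate.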

[12] = target: T4, cGMP-inhibited 3',5'-cyclic phosphodiesterase 3A (Homo sapiens, UniProt Q14432); test: Inhibition of PDE3A at 10 uM
[13] = target: cGMP-dependent 3',5'-cyclic phosphodiesterase (Homo sapiens) (UniProt O00408); test: Inhibition of PDE2A at 10 uM
[14] = target: T5, Dual specificity calcium/calmodulin-dependent 3',5'-cyclic nucleotide phosphodiesterase 1C (Homo sapiens, UniProt Q14123); test: Inhibition of PDE1C at 10 uM
[15] = target: Beta-2 adrenergic receptor (Homo sapiens) (UniProt P07550); test: Inhibition of beta2 adrenergic receptor expressed in HEK293 cells co-transfected with PKA fragments Reg-F[1] and cat-F[2]-fused renilla luciferase assessed as dissociation of PKA fragments after 2 mins by real time kinetic study relative to inverse agonist ICI-118551; type: functional, cell-based
Summary of the method: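 Stable β2AR-HEK293 cells grown in DMEM with 10% fetal bovine serum and transiently transfected with plasmids carrying the Rluc PCA PKA reporter (FuGENE-6). Cells were treated with compounds 48 h after transfection. Immediately after treatment, the medium was exchanged for PBS and bioluminescence was read on a luminometer.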

[16] = Inhibition of PDE4A1A
[17] = target: T4, cGMP-inhibited 3',5'-cyclic phosphodiesterase 3A
[18] = target: cGMP-inhibited 3',5'-cyclic phosphodiesterase 3B (Homo sapiens, UniProt Q13370)
[19] = target: cAMP and cAMP-inhibited cGMP 3',5'-cyclic phosphodiesterase 10A (Homo sapiens, UniProt Q9Y233); test: Inhibition of PDE10A1
[20] = target: T3, Dual specificity calcium/calmodulin-dependent 3',5'-cyclic nucleotide phosphodiesterase 1B
[21] = target: T5, Dual specificity calcium/calmodulin-dependent 3',5'-cyclic nucleotide phosphodiesterase 1C; test: Inhibition of PDE1C
[22] = target: T2, 3',5'-cyclic-AMP phosphodiesterase 7B; test: Inhibition of PDE7B
[23] = target: Beta-2 adrenergic receptor (Homo sapiens) (UniProt P07550); test: (§2) Inhibition of beta2 adrenergic receptor expressed in HEK293 cells co-transfected with PKA fragments Reg-F[1] and cat-F[2]-fused renilla luciferase assessed as effect on receptor regulated PKA activation at 100 uM after 30 mins by protein-fragment complementation assay; type: cell-based; summary of the method: as §1
[24] = target: Beta-2 adrenergic receptor (Homo sapiens) (UniProt P07550); test: as §2, with “assay in presence of inverse agonist ICI-118551” for “assay”; type: functional, cell-based; summary of the method: as §1
[25] = target: T1, High affinity 3',5'-cyclic-AMP phosphodiesterase 7A; test: Inhibition of PDE7A

T5 sequence (Q14123 whole entry, the tested form may be a part): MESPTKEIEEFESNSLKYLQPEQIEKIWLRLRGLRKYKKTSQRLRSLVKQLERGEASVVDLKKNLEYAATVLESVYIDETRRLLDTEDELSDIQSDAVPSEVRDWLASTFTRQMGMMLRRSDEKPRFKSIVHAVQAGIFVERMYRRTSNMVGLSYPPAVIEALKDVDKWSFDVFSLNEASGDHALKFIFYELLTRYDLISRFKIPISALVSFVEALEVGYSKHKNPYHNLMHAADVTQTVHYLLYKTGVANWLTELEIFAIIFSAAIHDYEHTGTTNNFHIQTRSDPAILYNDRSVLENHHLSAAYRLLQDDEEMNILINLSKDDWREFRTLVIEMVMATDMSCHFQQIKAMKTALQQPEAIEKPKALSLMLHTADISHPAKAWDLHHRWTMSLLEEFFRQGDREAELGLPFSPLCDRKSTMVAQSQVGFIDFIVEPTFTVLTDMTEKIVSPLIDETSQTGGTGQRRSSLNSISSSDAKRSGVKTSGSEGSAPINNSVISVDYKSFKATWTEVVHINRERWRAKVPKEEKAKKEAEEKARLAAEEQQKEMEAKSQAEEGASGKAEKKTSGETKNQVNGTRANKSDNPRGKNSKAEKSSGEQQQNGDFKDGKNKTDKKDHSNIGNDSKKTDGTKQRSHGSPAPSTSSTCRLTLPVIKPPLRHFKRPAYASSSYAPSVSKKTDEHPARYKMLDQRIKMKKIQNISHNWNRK
3',5'-cyclic-AMP phosphodiesterase 4A, sequence (P27815 whole entry): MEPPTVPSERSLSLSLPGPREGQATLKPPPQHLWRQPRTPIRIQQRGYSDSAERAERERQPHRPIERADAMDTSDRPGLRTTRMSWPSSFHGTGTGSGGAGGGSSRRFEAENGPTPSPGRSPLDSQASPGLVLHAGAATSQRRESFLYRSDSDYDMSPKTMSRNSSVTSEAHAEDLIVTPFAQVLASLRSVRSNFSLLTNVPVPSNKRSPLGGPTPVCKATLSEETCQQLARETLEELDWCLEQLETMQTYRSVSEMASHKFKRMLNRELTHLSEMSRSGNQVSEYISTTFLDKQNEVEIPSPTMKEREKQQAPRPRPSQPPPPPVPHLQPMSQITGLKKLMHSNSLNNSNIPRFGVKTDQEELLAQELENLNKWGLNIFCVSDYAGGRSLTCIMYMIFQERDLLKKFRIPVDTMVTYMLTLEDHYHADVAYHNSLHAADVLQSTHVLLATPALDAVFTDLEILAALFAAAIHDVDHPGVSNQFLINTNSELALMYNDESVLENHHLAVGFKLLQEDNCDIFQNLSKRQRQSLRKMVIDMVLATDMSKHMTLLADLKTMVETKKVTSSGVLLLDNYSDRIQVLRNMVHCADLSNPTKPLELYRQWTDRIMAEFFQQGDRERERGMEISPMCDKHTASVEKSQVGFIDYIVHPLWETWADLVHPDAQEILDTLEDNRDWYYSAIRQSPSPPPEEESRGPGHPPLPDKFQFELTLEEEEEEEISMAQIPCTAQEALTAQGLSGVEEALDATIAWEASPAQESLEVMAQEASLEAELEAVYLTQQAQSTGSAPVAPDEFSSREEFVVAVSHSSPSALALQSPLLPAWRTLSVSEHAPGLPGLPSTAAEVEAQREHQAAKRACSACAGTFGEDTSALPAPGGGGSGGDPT
T4 sequence (Q14432 whole entry): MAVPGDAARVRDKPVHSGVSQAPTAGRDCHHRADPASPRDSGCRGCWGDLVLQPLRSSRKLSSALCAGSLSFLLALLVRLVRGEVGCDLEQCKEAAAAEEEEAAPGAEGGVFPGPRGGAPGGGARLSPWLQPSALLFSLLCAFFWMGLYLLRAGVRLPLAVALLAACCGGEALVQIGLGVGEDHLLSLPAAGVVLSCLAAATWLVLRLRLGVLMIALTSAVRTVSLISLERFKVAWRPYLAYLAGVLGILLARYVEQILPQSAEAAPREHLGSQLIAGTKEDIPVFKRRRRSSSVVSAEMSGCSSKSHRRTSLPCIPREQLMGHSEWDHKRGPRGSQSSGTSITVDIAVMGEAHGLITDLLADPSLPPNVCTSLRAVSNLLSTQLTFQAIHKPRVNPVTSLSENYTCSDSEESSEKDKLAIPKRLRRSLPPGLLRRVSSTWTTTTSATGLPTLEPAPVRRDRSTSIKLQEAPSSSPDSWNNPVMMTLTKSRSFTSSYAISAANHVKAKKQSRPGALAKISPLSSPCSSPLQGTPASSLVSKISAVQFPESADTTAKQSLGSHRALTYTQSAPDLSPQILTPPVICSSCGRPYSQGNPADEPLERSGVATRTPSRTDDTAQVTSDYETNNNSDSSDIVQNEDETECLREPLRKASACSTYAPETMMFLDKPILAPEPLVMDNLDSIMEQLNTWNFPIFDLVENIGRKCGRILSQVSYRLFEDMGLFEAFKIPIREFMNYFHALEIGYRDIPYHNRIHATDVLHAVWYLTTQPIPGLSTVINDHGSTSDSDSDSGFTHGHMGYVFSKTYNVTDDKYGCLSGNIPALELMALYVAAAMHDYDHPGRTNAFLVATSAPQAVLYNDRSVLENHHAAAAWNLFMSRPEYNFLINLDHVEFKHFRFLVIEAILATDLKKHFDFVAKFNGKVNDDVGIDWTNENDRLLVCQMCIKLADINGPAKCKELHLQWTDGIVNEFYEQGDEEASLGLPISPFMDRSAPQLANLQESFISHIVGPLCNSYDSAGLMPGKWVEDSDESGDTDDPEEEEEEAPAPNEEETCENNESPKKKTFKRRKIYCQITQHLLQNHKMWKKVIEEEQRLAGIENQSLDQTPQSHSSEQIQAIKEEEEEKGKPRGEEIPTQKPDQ
T3 sequence (Q01064 whole entry, the tested form may be a part): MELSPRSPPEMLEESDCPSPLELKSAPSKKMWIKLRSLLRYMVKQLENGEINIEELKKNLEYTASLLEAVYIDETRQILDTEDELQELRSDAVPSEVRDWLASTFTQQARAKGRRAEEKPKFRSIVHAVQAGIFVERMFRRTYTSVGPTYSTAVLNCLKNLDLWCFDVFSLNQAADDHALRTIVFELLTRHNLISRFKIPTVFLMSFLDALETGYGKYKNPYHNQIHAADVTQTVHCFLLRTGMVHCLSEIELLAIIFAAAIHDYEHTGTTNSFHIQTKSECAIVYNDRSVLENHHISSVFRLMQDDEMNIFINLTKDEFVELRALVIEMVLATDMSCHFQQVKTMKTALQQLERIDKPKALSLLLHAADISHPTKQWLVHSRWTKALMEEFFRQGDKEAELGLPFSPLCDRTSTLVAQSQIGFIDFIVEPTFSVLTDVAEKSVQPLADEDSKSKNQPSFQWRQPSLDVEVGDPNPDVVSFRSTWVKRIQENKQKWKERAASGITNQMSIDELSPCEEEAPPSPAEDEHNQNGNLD
T2 sequence (Q9NP56 whole entry): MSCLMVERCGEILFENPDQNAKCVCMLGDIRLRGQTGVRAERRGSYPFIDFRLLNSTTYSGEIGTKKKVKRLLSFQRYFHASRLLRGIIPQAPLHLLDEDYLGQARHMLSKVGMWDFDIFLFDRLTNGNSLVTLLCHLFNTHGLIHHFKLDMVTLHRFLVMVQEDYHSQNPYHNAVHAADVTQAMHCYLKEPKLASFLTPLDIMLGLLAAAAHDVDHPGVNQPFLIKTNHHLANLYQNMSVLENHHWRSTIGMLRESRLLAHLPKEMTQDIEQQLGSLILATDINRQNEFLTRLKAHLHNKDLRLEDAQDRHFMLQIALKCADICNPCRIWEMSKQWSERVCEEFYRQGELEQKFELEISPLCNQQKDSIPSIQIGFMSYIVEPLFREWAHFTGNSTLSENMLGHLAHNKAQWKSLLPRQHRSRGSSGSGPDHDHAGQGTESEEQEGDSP
Beta-2 adrenergic receptor (Homo sapiens), sequence (P07550 whole entry, looked up, the tested form may be a part): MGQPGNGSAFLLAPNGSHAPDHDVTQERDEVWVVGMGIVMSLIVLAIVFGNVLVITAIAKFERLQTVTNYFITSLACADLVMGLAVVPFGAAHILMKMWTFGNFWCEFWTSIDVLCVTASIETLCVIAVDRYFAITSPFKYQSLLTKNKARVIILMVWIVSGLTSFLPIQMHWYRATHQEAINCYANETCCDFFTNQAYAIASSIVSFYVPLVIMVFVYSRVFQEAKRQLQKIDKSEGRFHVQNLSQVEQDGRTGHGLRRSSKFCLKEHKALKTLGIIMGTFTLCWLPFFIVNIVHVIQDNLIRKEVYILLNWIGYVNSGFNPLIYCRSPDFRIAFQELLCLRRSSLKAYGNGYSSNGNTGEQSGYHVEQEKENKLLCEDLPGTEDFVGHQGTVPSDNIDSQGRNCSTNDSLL
T1 sequence (Q13946 whole entry): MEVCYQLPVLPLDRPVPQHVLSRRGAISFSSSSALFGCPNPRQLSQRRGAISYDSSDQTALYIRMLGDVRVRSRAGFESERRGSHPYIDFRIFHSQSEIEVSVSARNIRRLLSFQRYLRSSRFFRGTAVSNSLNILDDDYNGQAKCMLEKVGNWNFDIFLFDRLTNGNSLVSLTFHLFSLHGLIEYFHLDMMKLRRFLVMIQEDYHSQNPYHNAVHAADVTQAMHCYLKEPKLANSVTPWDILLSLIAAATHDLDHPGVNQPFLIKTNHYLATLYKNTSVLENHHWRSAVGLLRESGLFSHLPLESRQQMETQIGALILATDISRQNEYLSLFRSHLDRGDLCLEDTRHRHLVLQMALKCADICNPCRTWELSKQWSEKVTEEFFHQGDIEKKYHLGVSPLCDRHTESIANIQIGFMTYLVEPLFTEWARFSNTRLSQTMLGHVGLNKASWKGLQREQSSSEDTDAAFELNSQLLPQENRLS

Structure (SMILES): COc1ccc(OC)c(-c2nnc3n2N=C(c2ccc(OC)c(OCC4CC4)c2)CS3)c1
half-life [2]: 3 min
microsomal CLint [3]: > 300 µL/min/mg

Structure (SMILES): COc1ccc(OC)c(-c2nnc3n2N=C(c2ccc(OC)c(OC4CCCC4)c2)CS3)c1
half-life [2]: 3 min
microsomal CLint [3]: > 300 µL/min/mg

Structure (SMILES): COc1ccccc1-c1nnc2n1N=C(c1ccc(OC(F)F)c(OCC3CC3)c1)CS2
pIC50 [1]: 7.46

Structure (SMILES): COc1ccc(OC)c(-c2nnc3n2N=C(c2ccc(OC)c(O[C@@H]4CCOC4)c2)CS3)c1
inhibition [4]: 48%
inhibition [5]: 43%
inhibition [6]: 52%
inhibition [7]: Active
half-life [2]: 3 min
inhibition [8]: 58%
inhibition [9]: Active
inhibition [10]: 36%
pEC50 [11]: 8.64
microsomal CLint [3]: > 300 µL/min/mg
inhibition [12]: 56%
inhibition [13]: 68%
inhibition [14]: 49%
inhibition [15]: 25%

Structure (SMILES): COc1ccc(OC)c(-c2nnc3ccc(-c4ccc(OC)c(O[C@@H]5CCOC5)c4)nn23)c1
inhibition [4]: 59%
inhibition [5]: 35%
inhibition [6]: 56%
inhibition [7]: Active
half-life [2]: 3 min
inhibition [8]: 51%
pIC50 [16]: 9.22
inhibition [9]: Active
inhibition [10]: 32%
pEC50 [11]: 7.47
microsomal CLint [3]: > 300 µL/min/mg
inhibition [12]: 54%
inhibition [13]: 54%
inhibition [14]: 74%

Structure (SMILES): COc1ccc(OC)c(-c2nnc3n2N=C(c2ccc(OC)c(OC)c2)CS3)c1
pIC50 [17]: 5.77
half-life [2]: 3 min
pIC50 [18]: 6.14
pEC50 [11]: 7.73
microsomal CLint [3]: > 300 µL/min/mg
pIC50 ([19]; read-out: IC50): 6.08

Structure (SMILES): FC(F)Oc1ccc(C2=Nn3c(nnc3-c3ccccc3Cl)SC2)cc1OCC1CC1
pIC50 [1]: 7.43

Structure (SMILES): COc1ccc(C2CNC(=O)C2)cc1OC1CCCC1 (stereo not given) [ROLIPRAM]
IC50 [20]: Not Active
IC50 [21]: Not Active
IC50 [22]: Not Active
inhibition [23]: Active
inhibition [24]: inactive
IC50 [25]: Not Active
IC50 [19]: Not Active

Structure (SMILES): COc1ccc(OC)c(-c2nnc3ccc(-c4ccc(OC)c(O[C@H]5CCOC5)c4)nn23)c1
half-life [2]: 3 min
microsomal CLint [3]: > 300 µL/min/mg

Structure (SMILES): COc1ccc(OC)c(-c2nnc3n2N=C(c2ccc(OC(F)F)c(OCC4CC4)c2)CS3)c1
half-life [2]: 3 min
microsomal CLint [3]: > 300 µL/min/mg

Further lines, results first:

pIC50 [1]: 8.07
Structure (SMILES): COc1ccc(C2=Nn3c(nnc3-c3ccccc3F)SC2)cc1O[C@@H]1CCOC1

pIC50 [1]: 7.70
Structure (SMILES): COc1ccc(C2=Nn3c(nnc3-c3ccccc3OC)SC2)cc1OC1CCOC1 (stereo not given)

pIC50 [1]: 7.49
Structure (SMILES): COc1ccc(C2=Nn3c(nnc3-c3ccccc3OC)SC2)cc1OC1CCCC1

pIC50 [1]: 7.68
Structure (SMILES): COc1ccc(C2=Nn3c(nnc3-c3ccccc3Cl)SC2)cc1OCC1CC1

pIC50 [1]: 7.96
Structure (SMILES): COc1ccc(C2=Nn3c(nnc3-c3ccccc3OC)SC2)cc1O[C@@H]1CCOC1

pIC50 [1]: 8.01
Structure (SMILES): COc1ccc(C2=Nn3c(nnc3-c3ccccc3Cl)SC2)cc1OC1CCOC1 (stereo not given)

pIC50 [1]: 8.42
Structure (SMILES): COc1ccc(C2=Nn3c(nnc3-c3ccccc3Cl)SC2)cc1O[C@@H]1CCOC1

pIC50 [1]: 7.59
Structure (SMILES): COc1ccc(C2=Nn3c(nnc3-c3ccccc3Cl)SC2)cc1OC1CCCC1

half-life [2]: 3 min
microsomal CLint [3]: > 300 µL/min/mg
Structure (SMILES): COc1ccc(OC)c(-c2nnc3n2N=C(c2ccc(OC)c(OC4CCOC4)c2)CS3)c1 (racemic)

pIC50 [1]: 7.48
Structure (SMILES): COc1ccc(C2=Nn3c(nnc3-c3ccccc3F)SC2)cc1OC1CCCC1

pIC50 [1]: 7.28
Structure (SMILES): Fc1ccccc1-c1nnc2n1N=C(c1ccc(OC(F)F)c(OCC3CC3)c1)CS2

pIC50 [1]: 7.96
Structure (SMILES): COc1ccc(C2=Nn3c(nnc3-c3ccccc3F)SC2)cc1OC1CCOC1 (stereo not given)

pIC50 [1]: 7.46
Structure (SMILES): COc1ccc(C2=Nn3c(nnc3-c3ccccc3OC)SC2)cc1OCC1CC1
